The text below walks through data of ChEMBL document CHEMBL5029148, “Discovery of Arylsulfonamides as Dual Orexin Receptor Agonists” (J Med Chem, 2021).

In experiment [1] the target is T1, Orexin/Hypocretin receptor type 1 (Homo sapiens, UniProt O43613).
T1 sequence (O43613 whole entry): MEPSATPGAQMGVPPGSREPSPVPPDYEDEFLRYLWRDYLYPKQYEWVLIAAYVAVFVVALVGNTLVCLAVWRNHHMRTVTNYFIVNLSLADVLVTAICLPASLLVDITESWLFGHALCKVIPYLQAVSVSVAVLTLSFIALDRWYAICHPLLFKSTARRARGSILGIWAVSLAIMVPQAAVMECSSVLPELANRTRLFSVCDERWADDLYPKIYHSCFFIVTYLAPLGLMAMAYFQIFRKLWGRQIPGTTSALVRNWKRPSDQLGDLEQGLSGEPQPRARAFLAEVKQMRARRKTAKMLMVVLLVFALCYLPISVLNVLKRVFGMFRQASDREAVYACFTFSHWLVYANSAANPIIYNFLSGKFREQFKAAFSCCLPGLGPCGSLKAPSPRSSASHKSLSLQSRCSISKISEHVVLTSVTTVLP
Nature of the experiment: Agonist activity at human OX1R stably expressed in CHO RD-HGA16 cells assessed as fluorescence changes measured after 30 mins by calcium mobilization assay. The experiment is classed as functional, cell-based. (Calcium flux is commonly read through the fluorescence of an indicator in the cells.)

The target of experiment [2] is T2, Orexin receptor type 2 (Homo sapiens, UniProt O43614).
T2 sequence (O43614 whole entry): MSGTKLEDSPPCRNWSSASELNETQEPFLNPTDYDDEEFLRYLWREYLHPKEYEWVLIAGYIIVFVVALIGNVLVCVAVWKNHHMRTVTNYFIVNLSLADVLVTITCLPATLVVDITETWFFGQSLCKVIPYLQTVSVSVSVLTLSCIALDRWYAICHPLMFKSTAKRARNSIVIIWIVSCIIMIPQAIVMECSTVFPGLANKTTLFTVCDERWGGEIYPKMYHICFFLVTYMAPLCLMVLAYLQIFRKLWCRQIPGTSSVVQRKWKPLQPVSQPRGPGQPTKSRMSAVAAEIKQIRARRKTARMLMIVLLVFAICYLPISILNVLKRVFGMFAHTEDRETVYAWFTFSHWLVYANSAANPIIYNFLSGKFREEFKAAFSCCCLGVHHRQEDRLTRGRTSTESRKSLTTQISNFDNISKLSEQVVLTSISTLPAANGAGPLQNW
Nature of the experiment: Agonist activity at human OX2R stably expressed in CHO RD-HGA16 cells assessed as fluorescence changes measured after 30 mins by calcium mobilization assay. It counts as functional, cell-based.

Experiment [3] relates to Mus musculus. Nature of the experiment: Sleep modulation activity in mouse assessed as increase in time spent in wakefulness during light phase at 30 to 300 nmol, icv measured up to 3 hrs of post injection. The note with it: dose 30-300 nmol, time hrs <=3. The experiment is classed as functional, organism-based.
The test system of experiment [4] is Mus musculus. Nature of the experiment: Sleep modulation activity in mouse assessed as decrease in time spent in non-rapid eye movement sleep during light phase at 30 to 300 nmol, icv measured up to 3 hrs of post injection. It counts as functional, organism-based. The note with it: dose 30-300 nmol, time hrs <=3.
In experiment [5] the test system is Mus musculus. Briefly: Sleep modulation activity in mouse assessed as increase in time spent in wakefulness during light phase at 20 mg/kg, ip measured up to 6 hrs of post injection. It counts as functional, organism-based. The note with it: time hrs <=6.
The test system of experiment [6] is Mus musculus. Nature of the experiment: Sleep modulation activity in mouse assessed as increase in time spent in rapid eye movement sleep during light phase at 20 mg/kg, ip measured up to 6 hrs of post injection. The experiment is classed as functional, organism-based. The note with it: time hrs <=6.
Experiment [7] deals with Mus musculus. Briefly: Sleep modulation activity in mouse assessed as increase in time spent in wakefulness during light phase at 40 to 60 mg/kg, ip measured up to 3 hrs of post injection. The note with it: dose 40-60 mg/kg, time hrs <=3.
The subject of experiment [8] is Mus musculus. Nature of the experiment: Sleep modulation activity in mouse assessed as decrease in time spent in rapid eye movement sleep during light phase at 40 to 60 mg/kg, ip measured up to 3 hrs of post injection. The note with it: dose 40-60 mg/kg, time hrs <=3.
Experiment [9] addresses T1, Orexin/Hypocretin receptor type 1. Briefly: Agonist activity at human OX1R stably expressed in CHO cells. The experiment is classed as functional, cell-based, CHO-RD-HGA16.
The subject of experiment [10] is Mus musculus. Nature of the experiment: Sleep modulation activity in mouse assessed as increase in time spent in wakefulness at 40 mg/kg, ip measured after 4 hrs post injection. The experiment is classed as functional, organism-based. In a few lines: (§1)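 Twelve-month-old mice implanted under ketamine/xylazine with telemetric EEG/EMG electrodes, and allowed 7–10 days or more to recover. They were housed on 12-h light/dark (lights on 06:00) at 21–22°C. Counterbalanced crossover: 40 mg/kg i.p. in 0.3 ml saline or saline, given at ZT 4–4.5, at least 48 h apart. Manual 10-s epoch scoring (wake/NREM/REM) over 0–4 h gave % time, transitions, episode number and duration. Mean ± SEM.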

The subject of experiment [11] is Mus musculus. Nature of the experiment: Sleep modulation activity in mouse assessed as decrease in time spent in non-rapid eye movement sleep at 40 mg/kg, ip measured after 4 hrs post injection. The experiment is classed as functional, organism-based. In a few lines:
as §1

Experiment [12] relates to Mus musculus. Nature of the experiment: Sleep modulation activity in mouse assessed as decrease in time spent in rapid eye movement sleep at 40 mg/kg, ip measured after 4 hrs post injection. The experiment is classed as functional, organism-based. In a few lines:
as §1

Experiment [13] relates to Mus musculus. Nature of the experiment: Sleep modulation activity in mouse assessed as reduction in transition between states by measuring stabilization of reduced sleep/wake fragmentation at 40 mg/kg, ip measured after 4 hrs post injection. The experiment is classed as functional, organism-based. In a few lines:
as §1

In experiment [14] the test system is Mus musculus. Nature of the experiment: Sleep modulation activity in mouse assessed as effect on number of episodes of rapid eye movement sleep at 40 mg/kg, ip measured after 4 hrs post injection. It counts as functional, organism-based. In a few lines:
as §1

Experiment [15] has as its system Mus musculus. Nature of the experiment: Sleep modulation activity in mouse assessed as reduction in number of episodes of wake at 40 mg/kg, ip measured after 4 hrs post injection.
The subject of experiment [16] is Mus musculus. Briefly: Sleep modulation activity in mouse assessed as reduction in number of episodes of non-rapid eye movement sleep at 40 mg/kg, ip measured after 4 hrs post injection.
Experiment [17] concerns the target T2, Orexin receptor type 2. Nature of the experiment: Agonist activity at human OX2R stably expressed in CHO cells. It counts as functional, cell-based, CHO-RD-HGA16.

The source made the active and inactive calls. The calls are words filed in the database; no cut-off is given here.

In the case of `COc1ccc(-c2cccc(C(=O)N(C)C)c2)cc1S(=O)(=O)Nc1cccc(NCCNC(=O)c2ccccc2N(C)C)c1`, the EC50 stood at 0.824 µM in [1] and 0.165 µM in [2]. The result in experiment [3], in experiment [4], in experiment [7] and in experiment [8] was Active. The result in [5] and in [6] was inactive.
On to `COc1ccc(-c2cccc(CN(C)C)c2)cc1S(=O)(=O)Nc1cccc(NCCNC(=O)c2ccccc2N(C)C)c1`, for which the EC50 in experiment [1] was greater than 10 µM; in experiment [2], 0.56 µM.
For the compound `COc1ccc(/C=C/C(=O)N(C)C)cc1S(=O)(=O)Nc1cccc(NCCNC(=O)c2cccc(C)c2)c1`, the EC50 in experiment [2] was greater than 10 µM.
With `COc1ccc(-c2cccc(C(=O)N(C)c3ccccn3)c2)cc1S(=O)(=O)Nc1cccc(NCCNC(=O)c2cccc(C)c2)c1`, the EC50 in [1] was greater than 10 µM.
As to `COc1ccc(-c2cccc(C(=O)N(C)C)c2)cc1S(=O)(=O)Nc1cccc(N2CCN(C(=O)c3ccccc3N(C)C)CC2)c1`, the EC50 in [1] and in experiment [2] was greater than 10 µM in each case.
With `COc1ccc(-c2cccc(C(=O)N(C)C)c2)cc1S(=O)(=O)Nc1cccc(CCNC(=O)c2ccccc2-n2nccn2)c1`, in [9] (read-out: pEC50 (converted)), the EC50 was less than 35.5 µM.
Consider `COc1ccc(-c2cccc(C(=O)NCCN(C)C)c2)cc1S(=O)(=O)Nc1cccc(NCCNC(=O)c2cccc(C)c2)c1`, for which the EC50 in experiment [1] was greater than 10 µM.
With `COc1ccc(-c2cccc(C(=O)N(C)C)c2)cc1S(=O)(=O)Nc1cccc(N2CCN(C(=O)c3cccc(C)c3)CC2)c1`, the EC50 in experiment [1] and in experiment [2] was greater than 10 µM throughout.
Regarding `COc1ccc(-c2cccc(C(=O)N(C)Cc3ccncc3)c2)cc1C(=O)Nc1cccc(NCCNC(=O)c2cccc(C)c2)c1`, the figures for the EC50 in [1] and in experiment [2] were greater than 10 µM and 0.863 µM, respectively.
Take `COc1ccc(-c2csc(C(=O)N(C)C)c2)cc1S(=O)(=O)Nc1cccc(NCCNC(=O)c2cccc(C)c2)c1`: the EC50 in [2] is 0.166 µM.
As for `COc1ccc(-c2cccc(C(=O)N(C)C)c2)cc1S(=O)(=O)Nc1cccc(NCC(C)NC(=O)c2cccc(C)c2)c1` (stereo not drawn), the EC50 in experiment [1] is 0.666 µM; in experiment [2], 0.376 µM.
Take `COc1ccc(-c2cccc(C(=O)NCc3ccccn3)c2)cc1S(=O)(=O)Nc1cccc(NCCNC(=O)c2cccc(C)c2)c1`: in [1], the EC50 was greater than 10 µM.
For the compound `COc1ccc(-c2cccc(C(=O)N(C)Cc3ccncc3)c2)cc1S(=O)(=O)Nc1cccc(NCCNC(=O)c2cccc(C)c2)c1`, the outcome in experiment [10], in experiment [11], in [12], in experiment [13], in experiment [15] and in experiment [16] was Active. For the same compound, the result in experiment [14] was inactive.
For `COc1ccc(-c2cccc(C(=O)N(C)C)c2)cc1C(=O)Nc1cccc(NCCNC(=O)c2cccc(C)c2)c1`, the values for the EC50 in experiment [1] and in [2] were greater than 10 µM and 1.27 µM, respectively.
Turning to `COc1ccc(CCC(=O)N(C)C)cc1S(=O)(=O)Nc1cccc(NCCNC(=O)c2cccc(C)c2)c1`, the EC50 in experiment [2] was greater than 10 µM.
`Cc1ccc(Cn2c(=N)n(CC(O)c3ccc(Cl)c(Cl)c3)c3ccccc32)cc1` (stereo not drawn): the EC50 in experiment [9] (read-out: EC50) and in [17] was greater than 3.2 µM throughout.
For the compound `COC(=O)N1CCC[C@H](NS(C)(=O)=O)[C@@H]1CO[C@H]1CC[C@@H](c2ccccc2)CC1` [DANAVOREXTON], the EC50 in [9] (read-out: EC50) is greater than 30 µM.
Turning to `COc1ccc(-c2cccc(C(=O)N(C)Cc3ccccc3)c2)cc1S(=O)(=O)Nc1cccc(NCCNC(=O)c2cccc(C)c2)c1`, the EC50 in experiment [1] is greater than 10 µM.
